Data set [1] deals with T1, Neuropeptide Y receptor type 4 (Homo sapiens, UniProt P50391). As to the kind of experiment: Displacement of [Lys2(sCy5),Arg4]-BVD-15 from C-terminal GFP-tagged neuropeptide Y4R (unknown origin) expressed in human 293TR cells measured after 30 mins by fluorescence analysis. The data set is classed as cell-based.
The target of data set [2] is T1, Neuropeptide Y receptor type 4. As to the kind of experiment: Agonist activity at GFP-tagged neuropeptide Y4R (unknown origin) expressed in HEK293T cells assessed as beta-arrestin2 recruitment measured after 60 mins by H33342 staining-based imaging method relative to PP. Format: cell-based. The method in brief: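 Y4R–β-arrestin2 BiFC cell lines were seeded on poly-D-lysine plates and tested 24 h later. Ligands (10^-10–10^-6 M, duplicate wells) were applied in HBSS/0.1% BSA for 60 min at 37°C. Cells were fixed with 3% paraformaldehyde (10 min, 21°C) and nuclei stained with H33342. Confocal images were taken at 405/488 nm, and internal YFP granules ≥3 µm were counted against vehicle or 100 nM PP thresholds.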
Background: Recruitment of arrestin is a read-out of receptor activation apart from second messengers.

Data set [3] shares this target. The data set can be described thus: Agonist activity at GFP-tagged neuropeptide Y4R (unknown origin) expressed in HEK293T cells assessed as beta-arrestin2 recruitment measured after 60 mins by H33342 staining-based imaging method. The data set is classed as cell-based.
A further data set is filed under the species Homo sapiens. As to the kind of experiment: Selectivity ratio of IC50 for GFP-tagged neuropeptide Y1R (unknown origin) expressed in HEK293T cells to IC50 for C-terminal GFP-tagged neuropeptide Y4R (unknown origin) expressed in human 293TR cells. The data set is classed as cell-based. In outline:
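Whole-cell competition binding used tetracycline-induced 293TR cells expressing Y1-GFP or Y4-GFP. Cells were exposed to competitor for 2 min, then to sCy5-labelled tracer (10 nM for Y1R, 100 nM for Y4R) for 30 min at 37°C.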

For data set [4], the target named is T1, Neuropeptide Y receptor type 4. The data set can be described thus: Agonist activity at GFP-tagged neuropeptide Y4R (unknown origin) expressed in HEK293T cells assessed as beta-arrestin2 recruitment at 1 uM measured after 60 mins by H33342 staining-based imaging method relative to PP. Format: cell-based. The method in brief:
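Y4R–β-arrestin2 BiFC cells were stimulated in HBSS/0.1% BSA for 60 min at 37°C, then fixed with 3% paraformaldehyde and stained with H33342. Complemented YFP was imaged by confocal platereader and quantified by granularity analysis with vehicle or 100 nM PP controls. Where agonist activity was not significant, the response at 1 µM peptide was reported.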

The nature of data set [5]: Cellular uptake in human 293T-rex cells expressing C-terminal GFP-tagged neuropeptide Y4R measured after 30 mins by fluorescence analysis. The data set is classed as ADME, cell-based. The note with it: hek-293t, 0.5 h. In outline: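 293TR Y4-GFP cells, induced with 1 µg/ml tetracycline for 18–21 h, were incubated with sCy5-labelled peptide for 30 min at 37°C in HBSS/0.1% BSA with H33342. Controls were uninduced cells and 1 µM PP competition. Surface and intracellular sCy5 fluorescence was imaged by confocal platereader.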

This note sets out measurements from ChEMBL document CHEMBL4425111, “Optically Pure, Structural, and Fluorescent Analogues of a Dimeric Y4 Receptor Agonist Derived by an Olefin Metathesis Approach” (J Med Chem, 2016).

T1 sequence (P50391 whole entry): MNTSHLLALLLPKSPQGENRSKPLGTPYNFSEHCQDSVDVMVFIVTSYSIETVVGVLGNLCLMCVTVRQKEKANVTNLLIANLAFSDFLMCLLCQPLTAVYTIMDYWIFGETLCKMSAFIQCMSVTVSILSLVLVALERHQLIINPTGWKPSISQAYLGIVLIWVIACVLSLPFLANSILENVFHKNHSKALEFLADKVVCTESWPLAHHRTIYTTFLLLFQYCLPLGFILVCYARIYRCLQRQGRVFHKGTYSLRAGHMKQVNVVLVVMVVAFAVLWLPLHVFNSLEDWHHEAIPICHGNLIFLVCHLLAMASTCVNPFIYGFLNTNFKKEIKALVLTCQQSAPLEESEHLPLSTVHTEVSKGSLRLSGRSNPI

Regarding `CC(C)C[C@H](NC(=O)[C@H](CCCNC(=N)N)NC(=O)[C@H](Cc1ccc(O)cc1)NC(=O)[C@@H](N)C/C=C\C[C@H](N)C(=O)N[C@@H](Cc1ccc(O)cc1)C(=O)N[C@@H](CCCNC(=N)N)C(=O)N[C@@H](CC(C)C)C(=O)N[C@@H](CCCNC(=N)N)C(=O)N[C@@H](Cc1ccc(O)cc1)C(N)=O)C(=O)N[C@@H](CCCNC(=N)N)C(=O)N[C@@H](Cc1ccc(O)cc1)C(N)=O`, the IC50 in data set [1] (read-out: pIC50 (converted)) is 132 nM. The Rmax in data set [2] was 44.5%. Besides, the EC50 in data set [3] (read-out: pEC50 (converted)) was 30.2 nM. Besides, the Ratio IC50 in the data set filed under Homo sapiens amounted to 3.7.

As to `CC(C)C[C@H](NC(=O)[C@H](CCCNC(=N)N)NC(=O)[C@H](Cc1ccc(O)cc1)NC(=O)[C@H](N)CCCC[C@@H](N)C(=O)N[C@@H](Cc1ccc(O)cc1)C(=O)N[C@@H](CCCNC(=N)N)C(=O)N[C@@H](CC(C)C)C(=O)N[C@@H](CCCNC(=N)N)C(=O)N[C@@H](Cc1ccc(O)cc1)C(N)=O)C(=O)N[C@@H](CCCNC(=N)N)C(=O)N[C@@H](Cc1ccc(O)cc1)C(N)=O`, the IC50 in data set [1] (read-out: IC50) amounted to 12.7 nM. Moreover, in data set [2], the Rmax amounted to 61.5%. The EC50 in data set [3] (read-out: EC50) worked out at 4.6 nM. Besides, the Ratio IC50 in the data set filed under Homo sapiens was 30.

As to `COC(=O)[C@H](Cc1ccc(O)cc1)NC(=O)[C@H](CCCNC(=N)N)NC(=O)[C@H](CC(C)C)NC(=O)[C@H](CCCNC(=N)N)NC(=O)[C@H](Cc1ccc(O)cc1)NC(=O)[C@@H](N)CCCC[C@H](N)C(=O)N[C@@H](Cc1ccc(O)cc1)C(=O)N[C@@H](CCCNC(=N)N)C(=O)N[C@@H](CC(C)C)C(=O)N[C@@H](CCCNC(=N)N)C(=O)N[C@@H](Cc1ccc(O)cc1)C(N)=O`, the IC50 in data set [1] (read-out: pIC50 (converted)) was 93.3 nM. Moreover, the Rmax in data set [2] came out at 49.1%. The EC50 in data set [3] (read-out: pEC50 (converted)) is above 316 nM.

In the case of `CCN(CC)c1ccc2c(-c3ccccc3C(=O)N3CCN(C(=O)CCC(=O)N[C@@H](CCCC[C@H](N)C(=O)N[C@@H](Cc4ccc(O)cc4)C(=O)N[C@@H](CCCNC(=N)N)C(=O)N[C@@H](CC(C)C)C(=O)N[C@@H](CCCNC(=N)N)C(=O)N[C@@H](Cc4ccc(O)cc4)C(N)=O)C(=O)N[C@@H](Cc4ccc(O)cc4)C(=O)N[C@@H](CCCNC(=N)N)C(=O)N[C@@H](CC(C)C)C(=O)N[C@@H](CCCNC(=N)N)C(=O)N[C@@H](Cc4ccc(O)cc4)C(N)=O)CC3)c3ccc(=[N+](CC)CC)cc-3oc2c1`, the IC50 in data set [1] (read-out: pIC50 (converted)) is 70.8 nM. Also, the Rmax in data set [4] turned out to be 15.9%.

Consider `CCN1\C(=C/C=C/C=C/C2=[N+](CCCCCC(=O)N[C@H](CCCC[C@@H](N)C(=O)N[C@@H](Cc3ccc(O)cc3)C(=O)N[C@@H](CCCNC(=N)N)C(=O)N[C@@H](CC(C)C)C(=O)N[C@@H](CCCNC(=N)N)C(=O)N[C@@H](Cc3ccc(O)cc3)C(N)=O)C(=O)N[C@@H](Cc3ccc(O)cc3)C(=O)N[C@@H](CCCNC(=N)N)C(=O)N[C@@H](CC(C)C)C(=O)N[C@@H](CCCNC(=N)N)C(=O)N[C@@H](Cc3ccc(O)cc3)C(N)=O)c3ccc(S(=O)(=O)O)cc3C2(C)C)C(C)(C)c2cc(S(=O)(=O)[O-])ccc21`, for which, in data set [2], the Rmax stood at 65.6%. Further, the EC50 in data set [3] (read-out: pEC50 (converted)) was 33.1 nM. Further, in data set [5], the Drug uptake result was “Dose-dependent effect”.

As to `CC(C)C[C@H](NC(=O)[C@H](CCCNC(=N)N)NC(=O)[C@H](Cc1ccc(O)cc1)NC(=O)[C@H](N)C/C=C\C[C@@H](N)C(=O)N[C@@H](Cc1ccc(O)cc1)C(=O)N[C@@H](CCCNC(=N)N)C(=O)N[C@@H](CC(C)C)C(=O)N[C@@H](CCCNC(=N)N)C(=O)N[C@@H](Cc1ccc(O)cc1)C(N)=O)C(=O)N[C@@H](CCCNC(=N)N)C(=O)N[C@@H](Cc1ccc(O)cc1)C(N)=O`, the IC50 in data set [1] (read-out: pIC50 (converted)) was 24 nM. In addition, the Rmax in data set [2] was found to be 61%. For the same compound, the EC50 in data set [3] (read-out: pEC50 (converted)) was 38 nM.

In the case of `COC(=O)[C@H](Cc1ccc(O)cc1)NC(=O)[C@H](CCCNC(=N)N)NC(=O)[C@H](CC(C)C)NC(=O)[C@H](CCCNC(=N)N)NC(=O)[C@H](Cc1ccc(O)cc1)NC(=O)[C@@H](N)CCCC[C@H](N)C(=O)N[C@@H](Cc1ccc(O)cc1)C(=O)N[C@@H](CCCNC(=N)N)C(=O)N[C@@H](CC(C)C)C(=O)N[C@@H](CCCNC(=N)N)C(=O)N[C@@H](Cc1ccc(O)cc1)C(=O)OC`, the IC50 in data set [1] (read-out: pIC50 (converted)) was 617 nM. In addition, the Rmax in data set [4] is 11.3%. Moreover, in the data set filed under Homo sapiens, the Ratio IC50 was found to be 0.38.

As to `CCN1\C(=C/C=C/C=C/C2=[N+](CCCCCC(=O)N[C@@H](CCCC[C@H](N)C(=O)N[C@@H](Cc3ccc(O)cc3)C(=O)N[C@@H](CCCNC(=N)N)C(=O)N[C@@H](CC(C)C)C(=O)N[C@@H](CCCNC(=N)N)C(=O)N[C@@H](Cc3ccc(O)cc3)C(N)=O)C(=O)N[C@@H](Cc3ccc(O)cc3)C(=O)N[C@@H](CCCNC(=N)N)C(=O)N[C@@H](CC(C)C)C(=O)N[C@@H](CCCNC(=N)N)C(=O)N[C@@H](Cc3ccc(O)cc3)C(N)=O)c3ccc(S(=O)(=O)O)cc3C2(C)C)C(C)(C)c2cc(S(=O)(=O)[O-])ccc21`, in data set [2], the Rmax was 56.6%. Besides, in data set [3] (read-out: pEC50 (converted)), the EC50 is 95.5 nM. In data set [5], the Drug uptake result was “Dose-dependent effect”.

Regarding `CCN(CC)c1ccc2c(-c3ccccc3C(=O)N3CCN(C(=O)CCC(=O)N[C@H](C/C=C\C[C@@H](N)C(=O)N[C@@H](Cc4ccc(O)cc4)C(=O)N[C@@H](CCCNC(=N)N)C(=O)N[C@@H](CC(C)C)C(=O)N[C@@H](CCCNC(=N)N)C(=O)N[C@@H](Cc4ccc(O)cc4)C(N)=O)C(=O)N[C@@H](Cc4ccc(O)cc4)C(=O)N[C@@H](CCCNC(=N)N)C(=O)N[C@@H](CC(C)C)C(=O)N[C@@H](CCCNC(=N)N)C(=O)N[C@@H](Cc4ccc(O)cc4)C(N)=O)CC3)c3ccc(=[N+](CC)CC)cc-3oc2c1`, the IC50 in data set [1] (read-out: pIC50 (converted)) was 70.8 nM. For the same compound, the Rmax in data set [2] is 39.3%. Besides, the EC50 in data set [3] (read-out: pEC50 (converted)) is 3.72 nM.

With `CCN(CC)c1ccc2c(-c3ccccc3C(=O)N3CCN(C(=O)CCC(=O)N[C@@H](C/C=C\C[C@H](N)C(=O)N[C@@H](Cc4ccc(O)cc4)C(=O)N[C@@H](CCCNC(=N)N)C(=O)N[C@@H](CC(C)C)C(=O)N[C@@H](CCCNC(=N)N)C(=O)N[C@@H](Cc4ccc(O)cc4)C(N)=O)C(=O)N[C@@H](Cc4ccc(O)cc4)C(=O)N[C@@H](CCCNC(=N)N)C(=O)N[C@@H](CC(C)C)C(=O)N[C@@H](CCCNC(=N)N)C(=O)N[C@@H](Cc4ccc(O)cc4)C(N)=O)CC3)c3ccc(=[N+](CC)CC)cc-3oc2c1`, the IC50 in data set [1] (read-out: pIC50 (converted)) was 69.2 nM. For the same compound, the Rmax in data set [2] turned out to be 29.2%. Besides, in data set [3] (read-out: pEC50 (converted)), the EC50 was 5.5 nM.

In the case of `CC(C)C[C@H](NC(=O)[C@H](CCCNC(=N)N)NC(=O)[C@H](Cc1ccc(O)cc1)NC(=O)[C@@H](N)CCCC[C@H](N)C(=O)N[C@@H](Cc1ccc(O)cc1)C(=O)N[C@@H](CCCNC(=N)N)C(=O)N[C@@H](CC(C)C)C(=O)N[C@@H](CCCNC(=N)N)C(=O)N[C@@H](Cc1ccc(O)cc1)C(N)=O)C(=O)N[C@@H](CCCNC(=N)N)C(=O)N[C@@H](Cc1ccc(O)cc1)C(N)=O`, in data set [1] (read-out: pIC50 (converted)), the IC50 was 69.2 nM. Moreover, the Rmax in data set [2] amounted to 57.1%. In addition, the EC50 in data set [3] (read-out: pEC50 (converted)) is 83.2 nM.
